This note sets out measurements from ChEMBL document CHEMBL5236612, “Heterobivalent Inhibitors of Acetyl-CoA Carboxylase: Drug Target Residence Time and Time-Dependent Antibacterial Activity” (J Med Chem, 2022).

Structures are written as SMILES. Values after ≈ are worked out from the molar mass of the structure shown. Active and inactive are the calls of the source. The rule behind the calls is not given here.

In test [1] the test system is Escherichia coli. Description: Displacement of 11-(4-(22-(2,4-dibromo-3-(2,7-diaminopyrido[2,3-d]pyrimidin-6-yl)phenoxy)-5,8,11,14,17,20-hexaoxadocos-1-yl)-1H-1,2,3-triazol-1-yl)-N-((1S)-3-(((2S)-3-methyl-1-((3R,4S)-4-methyl-2,5-dioxopyrrolidin-3-yl)-1-oxobutan-2-yl)amino)-3-oxo-1-phenylpropyl)undecanamide from Escherichia coli ACC expressed in Escherichia coli BL21(DE3) pLysS at 100 uM preincubated for 1 hr followed by compound addition by LC-MS/MS method. An outline of the steps:
(§1)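 Purified E. coli ACC (1 μM), in 100 mM HEPES pH 8.0 with 15 mM KHCO3 and 20 mM MgCl2, was held 1 h at 22 °C with equimolar heterobivalent inhibitor. Competitor was then added: 100 μM of one warhead alone, or 50 μM each of both warheads together. At timed points, aliquots were spun through G-25 gel filtration columns in 10 mM ammonium formate pH 8.0. Flow-through was denatured in 50% MeCN and bound inhibitor quantified by LC-MS/MS. Dissociation rate came from a single-exponential fit.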

The test system of test [2] is Escherichia coli. Description: Additive antibacterial activity against Escherichia coli harbouring TolC-deficient mutant assessed as fractional inhibitory concentration index. In kind it is functional. An outline of the steps: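 Checkerboard MIC of two compounds combined against tolC-knockout E. coli, without PMBN; FIC index derived from combination MICs.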
The test system of test [3] is Escherichia coli. Nature of the test: Antibacterial activity against tolC knockout Escherichia coli incubated for 24 hrs by microbroth dilution method. In kind it is functional.
The nature of test [4]: Inhibition of Escherichia coli ACC incubated for 5 mins. An outline of the steps:
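ACC reconstituted from 1 nM BC, 2 nM biotinylated BCCP and 1 nM CT (His-tagged E. coli proteins) in 100 mM HEPES pH 8.0 with 15 mM KHCO3 and 20 mM MgCl2. Enzyme was mixed with inhibitor or DMSO, and reactions were started with 10 μM ATP and 200 μM acetyl-CoA. ADP formed was read by Transcreener fluorescence polarization after a 45 min endpoint.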

Test [5] has as its system Escherichia coli. Nature of the test: Displacement of 11-(4-(22-(2,4-dibromo-3-(2,7-diaminopyrido[2,3-d]pyrimidin-6-yl)phenoxy)-5,8,11,14,17,20-hexaoxadocos-1-yl)-1H-1,2,3-triazol-1-yl)-N-((1S)-3-(((2S)-3-methyl-1-((3R,4S)-4-methyl-2,5-dioxopyrrolidin-3-yl)-1-oxobutan-2-yl)amino)-3-oxo-1-phenylpropyl)undecanamide from Escherichia coli ACC expressed in Escherichia coli BL21(DE3) pLysS at 50 uM preincubated for 1 hr in presence of Moiramide-B followed by compound addition by LC-MS/MS method. The method, boiled down:
as §1

Test [6] deals with Escherichia coli. Nature of the test: Antibacterial activity against tolC knockout Escherichia coli incubated for 24 hrs in presence of PMBN by microbroth dilution method. In kind it is functional.
The subject of test [7] is Escherichia coli. Description: Antibacterial activity against Escherichia coli K12 incubated for 24 hrs by microbroth dilution method. In kind it is functional. On the technique in general: Dilution methods test growth across graded concentrations, often in twofold steps.
The test system of test [8] is Escherichia coli. Nature of the test: Antibacterial activity against acrAB knockout Escherichia coli MG1655 incubated for 24 hrs in presence of PMBN by microbroth dilution method. In kind it is functional.
A short description of test [9]: Inhibition of Escherichia coli ACC expressed in Escherichia coli BLR(DE3) cells.
Test [10] can be described thus: Inhibition of Escherichia coli ACC expressed in Escherichia coli BL21(DE3) pLysS incubated for 45 mins in presence of ATP and acetyl coA by fluorescence polarization assay. The method, boiled down:
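E. coli BC (1 nM), biotinylated BCCP (2 nM) and CT (1 nM), His-tag purified then size-exclusion purified, preincubated with inhibitor in 100 mM HEPES pH 8.0, 15 mM KHCO3, 20 mM MgCl2. ADP detected by Transcreener fluorescence polarization; Morrison fit for Ki when tight binding; triplicate.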
(Polarisation of emitted light reports the rotation of a fluorescent probe.)

Test [11] deals with Escherichia coli. Nature of the test: Displacement of 11-(4-(22-(2,4-dibromo-3-(2,7-diaminopyrido[2,3-d]pyrimidin-6-yl)phenoxy)-5,8,11,14,17,20-hexaoxadocos-1-yl)-1H-1,2,3-triazol-1-yl)-N-((1S)-3-(((2S)-3-methyl-1-((3R,4S)-4-methyl-2,5-dioxopyrrolidin-3-yl)-1-oxobutan-2-yl)amino)-3-oxo-1-phenylpropyl)undecanamide from Escherichia coli ACC expressed in Escherichia coli BL21(DE3) pLysS at 50 uM preincubated for 1 hr in presence of 6-(2,6-dibromophenyl)pyrido[2,3-d]pyrimidine-2,7-diamine followed by compound addition by LC-MS/MS method. The method, boiled down:
as §1

The subject of test [12] is Escherichia coli. Description: Antibacterial activity against acrAB knockout Escherichia coli MG1655 incubated for 24 hrs by microbroth dilution method. In kind it is functional.
The test system of test [13] is Escherichia coli. Nature of the test: Antibacterial activity against Escherichia coli incubated for 24 hrs in presence of PMBN by microbroth dilution method. In kind it is functional.
Test [14] has as its system Escherichia coli. Nature of the test: Synergistic antibacterial activity against Escherichia coli harbouring TolC-deficient mutant assessed as fractional inhibitory concentration index at […] in presence of PMBN. In kind it is functional. The settings on record: dose 0.025 µM.

Take `Nc1ncc2cc(-c3c(Br)cccc3Br)c(N)nc2n1`: the outcome in test [1] was inactive. Besides, the “fractional inhibitory concentration index (FICI)” value in [2] was found to be 0.5. Also, the MIC (usually the lowest concentration found to suppress growth) in test [3] stood at 1.56 µM (≈ 0.616 µg/mL). Moreover, the IC50 (usually the concentration at which inhibition is half-maximal) in test [4] is below 5 nM. In addition, the outcome in [5] was Active.
Consider `C/C=C/C=C/C(=O)N[C@@H](CC(=O)N[C@H](C(=O)[C@@H]1C(=O)NC(=O)[C@H]1C)C(C)C)c1ccccc1`, for which the MIC in test [6] is 0.1 µM; in test [7], above 25 µM; in test [3] it was 1.56 µM (≈ 0.708 µg/mL); in [8], 0.39 µM; in [12], 25 µM (≈ 11.3 µg/mL); in test [13], 3.13 µM. For the same molecule, in test [1], the outcome was inactive. For the same molecule, the “fractional inhibitory concentration index (FICI)” value in [2] stood at 0.5. Further, the figures for the IC50 in test [9] and in test [10] were 6 nM and 4.5 nM, respectively. The result in test [11] was Active. The FIC in test [14] worked out at 0.38.
